# Sampled rows, rich in hits. Any-hit rate of the full collection: about 3.7%.
# KCNQ1 block: blocks the human KCNQ1 potassium channel | CHO-K1 KCNQ1, FluxOR thallium flux fluorescence; stronger effect = higher value | 310,000 compounds, 1.3% hits | B-score at 10 µM | AID 2642;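 active = compounds whose thallium flux B-score, printed positive for inhibition, exceeds three library SD while starting fluorescence stays within three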;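 also: channel opened by potassium depolarization with thallium stimulus after 20 min compound exposure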
# Kir21 inh: blocks the mouse Kir2.1 inward-rectifier potassium channel; P35561; HEK293-Kir2.1, FluxOR thallium flux fluorescence; stronger effect = lower value; B-score at 10 µM; 310,000 compounds, 0.85% hits;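 active = fluorescence ratio B-score at or below minus 3 SD of library scores, with starting-brightness B-score within 2 SD, cut at about -4.2 in these data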;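 also: channel flux triggered by added potassium and thallium sulfate stimulus; B-score of peak minus minimum fluorescence over baseline after thallium stimulus; more negative B-score means stronger Kir2.1 block with less thallium influx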
# KCNQ1 act: human KCNQ1 channel potentiation or activation | P51787 | CHO-K1 KCNQ1, thallium flux FluxOR fluorescence; stronger effect = higher value | B-score at 10 µM | 310,000 compounds, 0.35% hits | AID 2648;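 active = fluorescence ratio B-score, a plate-corrected score, at least three library SD, with initial intensity B-score within 5 SD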
#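 Medium – assay buffer, equal DMSO in all wells · Material – CHO-K1 cell line with stable KCNQ1 potassium channel expression · Signal – kinetic FluxOR thallium fluorescence, 10-s 1-Hz baseline, 110-s post-stimulus read · Compound – single concentration per compound, DMSO matched to controls · Schedule – 37 °C overnight plating, 90-min dark dye load, 20-min compound pretreatment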
# hERG rescue: hERG (human) protection from proarrhythmic block | CHO-hERG, FluxOR thallium flux, dofetilide IC70 present | activation (rescue from dofetilide block), less the hit threshold, % at 10 µM | 310,000 compounds, 0.51% hits | AID 1511;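 active = activation above the mean of controls blocked by dofetilide plus 5 SD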;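 also: thallium influx through hERG after potassium depolarization seen as dye fluorescence rise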
# KCNK3 inh: human KCNK3 channel inhibition, primary screen. CHO-KCNK3 thallium flux, FluxOR fluorescence; stronger effect = lower value. B-score at 10 µM. 340,000 compounds, 0.84% hits;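 active = B-score under library mean minus 4 SD, starting fluorescence ratio at most library mean plus 5 SD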;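 also: more negative B-score means stronger inhibition of thallium flux through KCNK3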
# KCNK9 block: blocks the human KCNK9 two-pore domain potassium channel; Q9NPC2; HEK293 KCNK9, FluxOR thallium flux fluorescence; stronger effect = lower value; B-score at 10 µM; 310,000 compounds, 1.2% hits;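 active = ratio B-score over 3 SD below the library mean, with starting fluorescence within 5 SD of its mean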;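 also: negative B-score means less thallium flux so channel inhibition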
# Target sequence (Q9NPC2 whole entry, looked up, the tested form may be a part): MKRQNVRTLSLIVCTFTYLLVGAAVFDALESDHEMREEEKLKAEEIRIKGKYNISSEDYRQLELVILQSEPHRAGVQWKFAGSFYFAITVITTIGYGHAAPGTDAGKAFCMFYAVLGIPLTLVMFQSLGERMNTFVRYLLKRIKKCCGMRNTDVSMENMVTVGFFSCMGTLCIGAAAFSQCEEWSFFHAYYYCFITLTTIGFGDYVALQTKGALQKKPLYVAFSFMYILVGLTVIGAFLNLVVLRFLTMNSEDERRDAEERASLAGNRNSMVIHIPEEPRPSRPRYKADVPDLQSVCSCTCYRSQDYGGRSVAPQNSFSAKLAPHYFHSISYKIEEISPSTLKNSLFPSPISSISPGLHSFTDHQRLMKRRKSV
# KCNQ1 block val: human KCNQ1 channel inhibition, validation assay. shares compounds with KCNQ1 block. KCNQ1 cell line, FluxOR thallium flux fluorescence. inhibition, % at 10 µM. 1,600 compounds, 93% hits. AID 588353;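 active = primary screen active, with duplicate mean exceeding buffer control mean plus 3 SD of buffer wells, cut at about 28% in these data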;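 also: 0% = buffer control ratio and 100% = XE991 inhibitor control ratio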
# CHO KCNQ1 ctr: activity in parental CHO cells lacking KCNQ1. AID 588366. fluorescence ratio (Tl flux) at 10 µM. parental CHO-K1, FluxOR thallium flux fluorescence ratio; stronger effect = lower value; zero means no signal rise above baseline. shares compounds with KCNQ1 block. 1,600 compounds, 21% hits;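 active = mean of duplicate thallium-flux fluorescence ratios in parental host cells more than 5 SD below the buffer control mean, cut at about 0.38 in these data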;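 also: ratio is peak minus minimum fluorescence divided by baseline fluorescence; actives read low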
# KCNQ1 ephys val: confirmation of human KCNQ1 potassium channel inhibitors by electrophysiology; shares compounds with KCNQ1 block; KCNQ1-CHO cells, automated patch clamp current; calls only at 10 µM; 490 compounds, 20% hits;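 active = KCNQ1 current drop exceeding 3 SD of negative control wells, seen in both duplicate runs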;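 also: steady state current during a 2 s step from -80 to +40 mV; negative values mean current inhibition and positive values mean potentiation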
# KCNQ2 inh: selectivity of KCNQ1 inhibitors: inhibition of rat KCNQ2 channel. KCNQ2 cells, FluxOR thallium flux fluorescence. inhibition, % at 10 µM. shares compounds with KCNQ1 block. AID 651746. 1,600 compounds, 71% hits;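 active = mean percent inhibition of the KCNQ2 thallium signal more than 5 SD above the buffer-only control wells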;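 also: KCNQ2 expressed in CHO cells; 0% = buffer control wells and 100% = XE-991 inhibitor control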
# KCNQ1-KCNE1 inh: human KCNQ1/KCNE1 inhibition in KCNQ1 specificity screen. AID 652147. shares compounds with KCNQ1 block. inhibition, % at 10 µM. KCNQ1/KCNE1 cells, FluxOR thallium flux fluorescence. 1,600 compounds, 77% hits;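 active = mean percent inhibition of duplicate wells above the buffer-only control mean plus 3 SD of those controls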;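 also: 0% = buffer only wells and 100% = XE-991 inhibitor control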
# Numbers without * were called inactive; i = inactive; x = no result shown; + = active, no number.
SMILES,KCNQ1 block,Kir21 inh,KCNQ1 act,hERG rescue,KCNK3 inh,KCNK9 block,KCNQ1 block val,CHO KCNQ1 ctr,KCNQ2 inh,KCNQ1-KCNE1 inh,others
COCc1cc(N2CCN(c3ccccc3F)CC2)nc(-c2ccccc2)n1,6*,0.01,i,-3,i,i,51*,0.51,60%*,140%*,
CCn1c(=NC(=O)c2ccc(N3C(=O)CCC3=O)cc2)sc2c(OC)ccc(OC)c21,i,1.4,i,-9,i,i,x,x,x,x,
Nc1ccccc1SCC(O)Cn1ccc2ccccc21 (stereo not drawn),i,0.61,i,-7,i,i,x,x,x,x,
O=C1CSC(c2cn(-c3ccccc3)nc2-c2ccccc2)N1Cc1ccco1 (stereo not drawn),10*,-0.45,i,-12,i,i,134*,0.42,108%*,189%*,KCNQ1 ephys val=i
COc1cccc(C2C(=O)N(C3CCCCC3)CC(=O)N2Cc2ccc(F)cc2)c1 (stereo not drawn),6*,-0.09,i,-19,i,i,54*,0.45,93%*,42%*,
CCCCCCCN1C2=NCCCN2c2ccccc21,7*,-0.57,i,-15,i,i,50*,0.51,i,55%*,
COc1cccc(NC(=S)N(CCCN2CCOCC2)C(C)c2cc3cccc(OC)c3o2)c1 (stereo not drawn),i,1.4,i,-9,i,i,x,x,x,x,
CCCc1ccc(-c2cc(C(=O)N3CCN(c4ccccn4)CC3)c3ccccc3n2)cc1,9*,-0.38,i,-30,i,i,89*,0.45,114%*,104%*,KCNQ1 ephys val=i
Cc1ccc(-n2c(SCc3ccc([N+](=O)[O-])cc3)nc3ccccc3c2=O)cc1,i,0.45,i,-12,i,i,x,x,x,x,
O=C(Oc1ccc(Br)cc1C(=S)N1CCOCC1)c1ccc(F)cc1,i,-0.56,i,-7,i,i,x,x,x,x,
C=C(CCO)C1=CCN(S(=O)(=O)C(C)(C)C)[C@H]1CCO,x,x,x,x,i,x,x,x,x,x,
COCCn1c(=NC(=O)C(C)(C)C)sc2cc([N+](=O)[O-])ccc21,i,0.23,i,-4,i,i,x,x,x,x,
Nc1ccccc1C(=O)N1O[C@@H]2C=C[C@H]1C2,x,x,x,x,i,x,x,x,x,x,
COc1cc(OC)c(C2CC(=O)N3CN(c4ccccc4)CSC3=C2C#N)cc1OC (stereo not drawn),i,-0.64,i,-9,i,i,x,x,x,x,
O=C(c1ccc(-c2ccccc2Cl)o1)N1CCN(c2ccccc2O)CC1,8*,-0.06,i,-20,i,i,+,0.39,i,i,KCNQ1 ephys val=i
CCOC(=O)c1cc(C#N)c(N2CCCC2)nc1-c1ccccc1,i,-0.45,i,-1,i,i,x,x,x,x,
COc1ccc(C(=O)c2sc3nc(C)cc(-c4cccs4)c3c2N)cc1OC,7*,-1.6,i,-10,i,i,199*,0.2*,i,i,
CCOC(=O)c1ccc(N2CCN(c3ccccc3F)CC2)c(NC(=O)Nc2ccccc2)c1,6*,0.07,i,-19,i,i,118*,0.36*,118%*,138%*,
ClCc1nc2ccccc2n1Cc1ccccc1,7*,-5,i,-15,i,i,0,0.45,84%*,i,
COc1ccccc1NC(=O)CSc1nc2ccccc2nc1N1CC(C)OC(C)C1 (stereo not drawn),8*,0.83,i,-12,i,i,86*,0.45,106%*,118%*,
C=CCNC1=C(Cl)C(=O)c2ccccc2C1=O,i,0.16,i,-4,i,i,x,x,x,x,
CCOC(=O)c1cc(C(=O)OCC)c2cc(Br)ccc2n1,i,-0.53,i,-11,i,i,x,x,x,x,
Cc1ccc(C)c(S(=O)(=O)N2CCN(C(=O)CSc3ccccc3F)CC2)c1,i,0.99,i,-3,i,i,x,x,x,x,
O=C(CCl)Nc1c2c(nn1-c1ccccc1)CSC2,i,-0.02,i,-5,i,i,x,x,x,x,
Cc1ccc(C(=O)OCC(=O)NCc2ccco2)cc1C,x,x,x,x,i,x,x,x,x,x,
SMILES,KCNQ1 block,Kir21 inh,KCNQ1 act,hERG rescue,KCNK3 inh,KCNK9 block,KCNQ1 block val,CHO KCNQ1 ctr,KCNQ2 inh,KCNQ1-KCNE1 inh,others
C=CCSc1nsc(NC(=O)Nc2ccc(F)cc2)n1,14*,-2,i,-11,i,i,64*,0.51,i,i,
Cc1cccc(C)c1OCc1cc(C(=O)N2CCN(c3ccccc3)CC2C)no1 (stereo not drawn),8*,-1,i,-14,i,i,86*,0.38*,117%*,120%*,
N#Cc1c(Cl)nsc1NC(=O)c1ccccc1,6*,0.47,i,-29,i,i,0,0.53,i,i,
Oc1ccccc1N1CCN(c2ncnc3scc(-c4ccccc4)c23)CC1,6*,-0.75,i,-19,i,-8*,112*,0.41,91%*,156%*,KCNQ1 ephys val=i
CCCCOc1[nH]c2nc(-c3ccco3)n(Cc3ccco3)c(=N)c2c1C#N,14*,-3.3,i,-17,i,-7.2*,76*,0.5,78%*,81%*,
O=C(Nc1ccc(F)cc1)c1ccccc1NS(=O)(=O)N1CCCC1,7*,0.51,i,-10,i,i,82*,0.54,67%*,i,
O=C(CSc1nc2ccccc2c(=O)n1-c1ccccc1)N1CCc2ccccc21,i,-0.37,i,-12,i,i,x,x,x,x,
Cc1csc2c(N3CCN(C(=O)Nc4ccc(Cl)c(Cl)c4)CC3)ncnc12,11*,3.2,i,-7,i,i,160*,0.36*,90%*,+,
COc1ccc(CCOC(=O)c2ccc(N)c([N+](=O)[O-])c2)cc1,i,1,i,-7,i,i,x,x,x,x,
O=C(Cc1ccc([N+](=O)[O-])cc1)N1CCCCCC1,i,-0.84,i,-9,i,i,x,x,x,x,
